# Columns and labels:
# [1] = Cytotoxicity against human Caco-2 cells assessed as inhibition of cell viability incubated for 48 hrs by Cell Titer GLO assay; assay type: toxicity, cell-based
# In short: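 Caco-2 cells in DMEM with 10% FCS, seeded 25 000 per well, adhered overnight, then given peptide at 2–256 μg mL−1 in complete medium for 48 h at 37 °C, 5% CO2. Controls: cisplatin 125 μM; 0.1% DMSO medium. Viability by ATP luminescence (CellTiter-Glo) versus untreated cells; IC50 from dose–response; mean ± SEM of at least three independent experiments.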
# [2] = Antimicrobial activity against Salmonella enterica serovar Newport ATCC 6962 assessed as growth inhibition by microdilution assay; assay type: functional, Salmonella enterica subsp. enterica serovar Newport
# In short: (§1)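 Twofold serial microdilution of peptide (stocks 2 mg mL−1, diluted to 512 μg mL−1 in water with 10% DMSO) in strain medium, about 1 × 10^4 cfu per well. Media: TSB 20 h 37 °C (S. aureus, L. monocytogenes, B. subtilis, E. faecalis); LB 20 h 37 °C (P. aeruginosa, S. enterica, E. coli); Brucella 48 h 37 °C (C. coli). A595 read; MIC = lowest concentration with no visible growth; triplicate.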
# Enterococcus faecalis = assay: Antimicrobial activity against Enterococcus faecalis ATCC 29212 assessed as growth inhibition by microdilution assay; assay type: functional; in short: as §1
# Listeria monocytogenes = assay: Antimicrobial activity against Listeria monocytogenes ATCC 19111 assessed as growth inhibition by microdilution assay; assay type: functional; in short: as §1
# Staphylococcus aureus [3] = assay: Antimicrobial activity against Staphylococcus aureus ATCC 6538 assessed as growth inhibition by microdilution assay; assay type: functional; in short: as §1
# Clostridium perfringens = assay: Antimicrobial activity against Clostridium perfringens ATCC 3628 assessed as growth inhibition by microdilution assay; assay type: functional
# In short: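 Broth microdilution: twofold serial peptide dilutions in reinforced clostridial medium (RCM), seeded with about 1 × 10^4 cfu per well, incubated 20 h at 37 °C. Working solution 512 μg mL−1 made from a 2 mg mL−1 stock in water with 10% DMSO. Growth read as absorbance at 595 nm. MIC taken as the lowest concentration giving complete inhibition of visible growth; run in triplicate.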
# [4] = Hemolytic activity in human erythrocytes at 128 ug/ml measured after 1 hr by absorbance based assay relative to control; assay type: toxicity, cell-based, Erythrocyte; settings: at 128 µg/mL, read-out: Activity
# In short: (§2)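 Washed human donor erythrocytes at 1% hematocrit in PBS pH 7.4 exposed to twofold peptide dilutions (final 2–256 μg mL−1, up to 1% DMSO) for 1 h at 37 °C. After centrifugation, supernatant A405 read. % hemolysis relative to PBS (0%) and 1% Triton X-100 (100%). Triplicate; mean ± SEM.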
# Staphylococcus aureus [5] = assay: Antimicrobial activity against Staphylococcus aureus ATCC 6538 assessed as growth inhibition at 128 ug/ml by radial diffusion assay; assay type: functional, organism-based; settings: dose 128.0 µg/ml
# In short: (§3)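 Agar well diffusion. Overnight cultures inoculated at 1% into 0.75% soft agar (TSB for S. aureus, LB for P. aeruginosa). Each well received 80 μL of peptide at 128 μg mL−1 in water with 10% DMSO; 10% DMSO served as negative control. Inhibition zone diameter scored after strain-specific incubation.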
# Pseudomonas aeruginosa [6] = assay: Antimicrobial activity against Pseudomonas aeruginosa ATCC […] assessed as growth inhibition at 128 ug/ml by radial diffusion assay; assay type: functional, organism-based; settings: dose 128.0 µg/ml; in short: as §3
# [7] = Hemolytic activity in human erythrocytes at 256 ug/ml measured after 1 hr by absorbance based assay relative to control; assay type: toxicity, cell-based, Erythrocyte; settings: at 256 µg/mL, read-out: Activity; in short: as §2
# Campylobacter coli = assay: Antimicrobial activity against Campylobacter coli ATCC 33559 assessed as growth inhibition by microdilution assay; assay type: functional; in short: as §1
# Escherichia coli = assay: Antimicrobial activity against Escherichia coli ATCC 25922 assessed as growth inhibition by microdilution assay; assay type: functional; in short: as §1
# Bacillus subtilis = assay: Antimicrobial activity against Bacillus subtilis ATCC 23957 assessed as growth inhibition by microdilution assay; assay type: functional; in short: as §1
# Pseudomonas aeruginosa [8] = assay: Antimicrobial activity against Pseudomonas aeruginosa ATCC […] assessed as growth inhibition by microdilution assay; assay type: functional; in short: as §1
# Staphylococcus aureus [9] = assay: Antimicrobial activity against Staphylococcus aureus ATCC 6538 assessed as diameter of growth inhibition at 128 ug/ml by radial diffusion assay; assay type: functional; settings: dose 128 µg/ml; in short: as §3
# Pseudomonas aeruginosa [10] = assay: Antimicrobial activity against Pseudomonas aeruginosa ATCC […] assessed as diameter of growth inhibition at 128 ug/ml by radial diffusion assay; assay type: functional; settings: dose 128 µg/ml; in short: as §3
Structure (SMILES),IC50 at 48 h [1] [µg/mL],MIC [2] [µg/mL],MIC (Enterococcus faecalis) [µg/mL],MIC (Listeria monocytogenes) [µg/mL],MIC (Staphylococcus aureus [3]) [µg/mL],MIC (Clostridium perfringens) [µg/mL],"hemolysis at 1 h, 128 ug/ml [4] [%]",growth inhibition (qualitative call) (Staphylococcus aureus [5]),growth inhibition (qualitative call) (Pseudomonas aeruginosa [6]),"hemolysis at 1 h, 256 ug/ml [7] [%]",MIC (Campylobacter coli) [µg/mL],MIC (Escherichia coli) [µg/mL],MIC (Bacillus subtilis) [µg/mL],MIC (Pseudomonas aeruginosa [8]) [µg/mL],Activity (Staphylococcus aureus [9]) [mm],Activity (Pseudomonas aeruginosa [10]) [mm]
CC[C@@H](NC(=O)[C@@H](O)[C@@H](C)CC)C(=O)N[C@@H](CC(C)C)C(=O)N[C@H](CCCN)C(=O)N[C@H](C(=O)N[C@H](C(=O)N[C@H](C(=O)N[C@H](CCCCN)C(=O)N[C@H](C(=O)N[C@H](C(=O)N[C@@H](CCCCN)C(=O)N[C@H](Cc1ccc(O)cc1)C(=O)N[C@@H](CC(C)C)C(=O)N[C@H](CO)C(C)C)C(C)C)C(C)C)C(C)C)C(C)C)C(C)C,32.4,> 128,> 128,4,2,8,1.2,Not active; Exhibited Small Decrease In Activity,Not active; Exhibited Small Decrease In Activity,4.2,16,64,4,2,–,–
CC[C@H](NC(=O)[C@@H](NC(C)=O)[C@@H](C)CC)C(=O)N[C@@H](CC(C)C)C(=O)N[C@H](CCCN)C(=O)N[C@H](C(=O)N[C@H](C(=O)N[C@H](C(=O)N[C@H](CCCCN)C(=O)N[C@H](C(=O)N[C@H](C(=O)N[C@@H](CCCCN)C(=O)N[C@H](Cc1ccc(O)cc1)C(=O)N[C@@H](CC(C)C)C(=O)N[C@H](CO)C(C)C)C(C)C)C(C)C)C(C)C)[C@@H](C)CC)[C@@H](C)CC,17.6,> 128,32,2,2,2,23.3,–,–,38.2,16,> 128,4,2,7,7
CC[C@H](C)[C@H](O)C(=O)N[C@@H](C)C(=O)N[C@@H](CC(C)C)C(=O)N[C@H](CCCN)C(=O)N[C@H](C(=O)N[C@H](C(=O)N[C@H](C(=O)N[C@H](CCCCN)C(=O)N[C@H](C(=O)N[C@H](C(=O)N[C@@H](CCCCN)C(=O)N[C@H](Cc1ccc(O)cc1)C(=O)N[C@@H](CC(C)C)C(=O)N[C@H](CO)C(C)C)C(C)C)C(C)C)C(C)C)[C@@H](C)CC)[C@@H](C)CC,13.5,> 128,4,1,2,2,–,–,–,–,8,64,2,1,11,12
CC[C@H](C)[C@H](O)C(=O)N[C@H](C(=O)N[C@@H](CC(C)C)C(=O)N[C@H](CCCN)C(=O)N[C@H](C(=O)N[C@H](C(=O)N[C@H](C(=O)N[C@H](CCCCN)C(=O)N[C@H](C(=O)N[C@H](C(=O)N[C@@H](CCCCN)C(=O)N[C@H](Cc1ccc(O)cc1)C(=O)N[C@@H](CC(C)C)C(=O)N[C@H](CO)C(C)C)C(C)C)C(C)C)C(C)C)[C@@H](C)CC)[C@@H](C)CC)[C@@H](C)O,32.2,> 128,16,4,2,4,1.2,–,–,4.9,16,32,1,2,11,12

# Reference: ChEMBL document CHEMBL6134793, “Synthesis and structure-activity study of the antimicrobial lipopeptide brevibacillin” (RSC Med Chem, 2024)
